We go through five molecules from ChEMBL document CHEMBL1123929, “Investigation of peripheral cholecystokinin receptor heterogeneity by cyclic and related linear analogues of CCK26-33: synthesis and biological properties” (J Med Chem, 1987).

Non-standard residues stand in square brackets, D forms with d. Residues, ends and D or L forms follow the SMILES beside them. *: point of attachment. sY = N[C@@H](Cc1ccc(OS(=O)(=O)O)cc1)C(=O)O; Nle = CCCC[C@H](N)C(=O)O; Boc = CC(C)(C)OC(=O)*

In one assay the target is T1, Cholecystokinin receptor (Mus musculus, UniProt O08786+P56481).
T1 sequence (O08786 whole entry): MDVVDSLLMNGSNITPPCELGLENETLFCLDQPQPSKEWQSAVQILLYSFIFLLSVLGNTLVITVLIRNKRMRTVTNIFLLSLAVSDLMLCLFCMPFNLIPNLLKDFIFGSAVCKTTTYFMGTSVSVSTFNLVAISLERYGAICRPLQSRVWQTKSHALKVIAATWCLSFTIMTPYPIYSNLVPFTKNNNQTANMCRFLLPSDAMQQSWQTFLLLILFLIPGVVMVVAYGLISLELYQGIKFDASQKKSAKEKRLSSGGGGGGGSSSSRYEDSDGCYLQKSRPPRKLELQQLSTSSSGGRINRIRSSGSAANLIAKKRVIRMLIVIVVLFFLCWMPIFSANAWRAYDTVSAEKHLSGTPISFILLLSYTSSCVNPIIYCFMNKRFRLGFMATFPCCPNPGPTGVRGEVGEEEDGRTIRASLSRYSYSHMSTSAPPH
T1 sequence (P56481 whole entry): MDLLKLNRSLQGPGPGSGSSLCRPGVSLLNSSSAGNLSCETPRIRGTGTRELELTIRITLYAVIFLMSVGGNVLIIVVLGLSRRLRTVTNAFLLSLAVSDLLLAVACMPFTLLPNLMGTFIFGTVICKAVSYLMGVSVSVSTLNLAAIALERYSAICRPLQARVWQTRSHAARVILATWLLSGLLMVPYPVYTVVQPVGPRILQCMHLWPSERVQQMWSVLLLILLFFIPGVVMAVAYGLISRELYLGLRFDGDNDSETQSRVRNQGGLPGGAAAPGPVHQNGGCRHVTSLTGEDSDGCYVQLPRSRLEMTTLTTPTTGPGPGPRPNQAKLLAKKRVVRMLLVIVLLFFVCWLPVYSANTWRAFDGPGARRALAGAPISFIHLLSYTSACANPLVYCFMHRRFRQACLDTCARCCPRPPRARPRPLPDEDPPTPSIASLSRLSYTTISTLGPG
Description: Binding affinity measured by inhibiting [3H]Boc[Nle28,31]CCK27-33 specific binding to Cholecystokinin receptor in mouse brain membranes at a KD concentration of 0.19 nM. In kind it is cell membranes, Membrane.

For assay [1], the species on record is Cavia porcellus. As to the kind of experiment: Evaluated for contractile activities of guinea pig ileum for agonistic activity. In kind it is functional. Put shortly: (§1)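 Isolated guinea pig ileum contraction by the Hutchinson and Dockray method, with atropine present (1.5 mg/L). Agonism was tested by direct contraction. Antagonism was tested against contraction evoked by 3 × 10⁻⁹ M CCK8. Peptides were used as Na salts. Values are mean ± SEM of three separate experiments.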

The species entered for a further assay is Rattus norvegicus. Description: Evaluated for agonist activity measured as amylase secretion by rat pancreas. It is filed as functional. A digest of the protocol: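 Rat pancreas fragments stimulated with peptide (Na salt form). Amylase released into the medium was measured with Phadebas reagent by the Ceska method. EC50 was taken from concentration–response curves. Results are means of three separate experiments, each value in triplicate.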

For assay [2], the target named is T2, Cholecystokinin receptor type A (Rattus norvegicus, UniProt P30551).
T2 sequence (P30551 whole entry): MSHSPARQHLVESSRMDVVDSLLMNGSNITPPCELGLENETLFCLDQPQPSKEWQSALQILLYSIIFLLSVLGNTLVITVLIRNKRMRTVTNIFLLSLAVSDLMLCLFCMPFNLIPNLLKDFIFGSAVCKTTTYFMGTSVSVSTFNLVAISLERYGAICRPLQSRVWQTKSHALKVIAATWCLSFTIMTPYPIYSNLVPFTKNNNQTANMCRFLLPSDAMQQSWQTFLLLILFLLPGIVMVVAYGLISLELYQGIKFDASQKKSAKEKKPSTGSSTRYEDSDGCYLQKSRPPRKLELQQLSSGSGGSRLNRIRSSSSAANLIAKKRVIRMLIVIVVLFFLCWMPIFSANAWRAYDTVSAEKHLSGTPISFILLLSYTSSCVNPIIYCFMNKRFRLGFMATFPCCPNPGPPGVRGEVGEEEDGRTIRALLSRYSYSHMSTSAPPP
Description: Evaluated for binding affinity measured by inhibiting [3H]Boc[Nle28,31]CCK27-33 specific binding to Cholecystokinin receptor in rat pancreas membranes at a KD concentration of 4.4 nM. It is filed as cell membranes, Membrane.

For assay [3], the species on record is Cavia porcellus. As to the kind of experiment: Evaluated for contractile activities of guinea pig ileum for antagonistic activity (contraction induced by 3, 10e -9M of CCK-8). In kind it is functional. A digest of the protocol: as §1

As a reminder, the Ki is the dissociation constant of the complex between target and ligand, obtained from inhibition or displacement. By EC50 is commonly meant the concentration at which the effect is half-maximal. A high value points to a need for much substance.

Take `CCCC[C@H](NC(=O)[C@H](Cc1ccc(OS(=O)(=O)O)cc1)NC(=O)OC(C)(C)C)C(=O)NCC(=O)N[C@@H](Cc1c[nH]c2ccccc12)C(=O)N[C@@H](CCCC)C(=O)N[C@@H](CC(=O)O)C(=O)N[C@@H](Cc1ccccc1)C(N)=O` (Boc-[sY][Nle]GW[Nle]DF-NH2): the Ki at Cholecystokinin receptor worked out at 1.91e-10 M. Also, the EC50 in the assay listed under Cavia porcellus [1] was 3.2 nM; in the assay filed under Rattus norvegicus it was 2.8 nM.

In the case of `CCCC[C@H](NC(=O)[C@H](Cc1c[nH]c2ccccc12)NC(=O)[C@H]1CCCCNC(=O)C[C@H](NC(=O)OC(C)(C)C)C(=O)N[C@@H](Cc2ccc(OS(=O)(=O)O)cc2)C(=O)N[C@@H](CCCC)C(=O)N1)C(=O)N[C@@H](CC(=O)O)C(N)=O`, the Ki was more than 10000 nM in assay [2] and more than 0.00001 M on Cholecystokinin receptor. The EC50 in the assay filed under Cavia porcellus [1] was more than 10000 nM; in the assay listed under Cavia porcellus [3] it was more than 10000 nM; in the assay listed under Rattus norvegicus it was more than 1000 nM.

The molecule `CSCC[C@H](NC(=O)[C@H](Cc1ccc(OS(=O)(=O)O)cc1)NC(=O)[C@@H](N)CC(=O)O)C(=O)NCC(=O)N[C@@H](Cc1c[nH]c2ccccc12)C(=O)N[C@@H](CCSC)C(=O)N[C@@H](CC(=O)O)C(=O)N[C@@H](Cc1ccccc1)C(N)=O` [SINCALIDE] returned a Ki at Cholecystokinin receptor of 4.91e-10 M. Moreover, the EC50 was determined as 2 nM in the assay listed under Cavia porcellus [1] and 1 nM in the assay listed under Rattus norvegicus.

Take `CCCC[C@H](NC(=O)[C@H](Cc1c[nH]c2ccccc12)NC(=O)[C@@H](CCCCN)NC(=O)[C@H](CCCC)NC(=O)[C@H](Cc1ccc(OS(=O)(=O)O)cc1)NC(=O)[C@H](CC(=O)O)NC(=O)OC(C)(C)C)C(=O)N[C@@H](CC(=O)O)C(=O)N[C@@H](Cc1ccccc1)C(N)=O`: the Ki in assay [2] was 340 nM; at Cholecystokinin receptor, 3e-07 M. Also, the EC50 in the assay listed under Cavia porcellus [1] was more than 10000 nM; in the assay listed under Cavia porcellus [3], 15000 nM; in the assay filed under Rattus norvegicus, 40 nM.

In the case of `CCCC[C@H](NC(=O)[C@H](Cc1c[nH]c2ccccc12)NC(=O)[C@@H](CCCCN)NC(=O)[C@H](CCCC)NC(=O)[C@H](Cc1ccc(OS(=O)(=O)O)cc1)NC(=O)[C@H](CC(=O)O)NC(=O)OC(C)(C)C)C(=O)N[C@@H](CC(=O)O)C(N)=O`, the Ki in assay [2] was more than 10000 nM; at Cholecystokinin receptor, more than 1e-05 M. The figures for the EC50 in the assay filed under Cavia porcellus [1], in the assay filed under Cavia porcellus [3] and in the assay filed under Rattus norvegicus were more than 10000 nM, more than 10000 nM and more than 100000 nM, respectively.
